In ChEMBL document CHEMBL2169800 (J Med Chem, 2012) one finds IC50 data, which are given here for 36 compounds.

Usually IC50 stands for the concentration needed to halve the response being measured.

Assay [1] addresses T1, Prostaglandin G/H synthase 1 (Ovis aries, UniProt P05979).
T1 sequence (P05979 whole entry): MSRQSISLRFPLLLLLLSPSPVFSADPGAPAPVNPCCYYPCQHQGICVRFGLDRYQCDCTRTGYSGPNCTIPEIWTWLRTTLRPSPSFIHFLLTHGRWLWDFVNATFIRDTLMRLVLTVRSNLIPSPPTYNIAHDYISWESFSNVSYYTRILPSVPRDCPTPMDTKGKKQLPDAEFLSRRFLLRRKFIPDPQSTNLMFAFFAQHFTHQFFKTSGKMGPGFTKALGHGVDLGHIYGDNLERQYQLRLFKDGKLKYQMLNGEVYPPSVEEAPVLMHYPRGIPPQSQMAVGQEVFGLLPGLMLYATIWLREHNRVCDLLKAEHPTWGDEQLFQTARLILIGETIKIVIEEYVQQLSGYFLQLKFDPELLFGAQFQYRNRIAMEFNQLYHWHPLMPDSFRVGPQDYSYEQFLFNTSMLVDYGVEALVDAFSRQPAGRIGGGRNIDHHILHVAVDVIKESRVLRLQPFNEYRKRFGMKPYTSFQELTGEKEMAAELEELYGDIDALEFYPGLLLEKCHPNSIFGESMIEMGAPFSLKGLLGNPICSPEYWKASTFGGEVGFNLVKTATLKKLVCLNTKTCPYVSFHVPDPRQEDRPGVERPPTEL
Kind of assay: Inhibition of ovine COX1 pre-incubated for 10 mins before arachidonic acid substrate addition by enzyme immunoassay. The method, boiled down:
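Ovine COX-1 pre-incubated with inhibitor for 10 min at 37 °C, then 5 μM arachidonic acid for 2 min at 37 °C. Stopped with HCl; PGH2 reduced to PGF2α with SnCl2 and measured by competitive EIA (PG antibody, PG-acetylcholinesterase conjugate), absorbance at 412 nm.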

Assay [2] addresses T2, Prostaglandin G/H synthase 2 (Homo sapiens, UniProt P35354).
T2 sequence (P35354 whole entry): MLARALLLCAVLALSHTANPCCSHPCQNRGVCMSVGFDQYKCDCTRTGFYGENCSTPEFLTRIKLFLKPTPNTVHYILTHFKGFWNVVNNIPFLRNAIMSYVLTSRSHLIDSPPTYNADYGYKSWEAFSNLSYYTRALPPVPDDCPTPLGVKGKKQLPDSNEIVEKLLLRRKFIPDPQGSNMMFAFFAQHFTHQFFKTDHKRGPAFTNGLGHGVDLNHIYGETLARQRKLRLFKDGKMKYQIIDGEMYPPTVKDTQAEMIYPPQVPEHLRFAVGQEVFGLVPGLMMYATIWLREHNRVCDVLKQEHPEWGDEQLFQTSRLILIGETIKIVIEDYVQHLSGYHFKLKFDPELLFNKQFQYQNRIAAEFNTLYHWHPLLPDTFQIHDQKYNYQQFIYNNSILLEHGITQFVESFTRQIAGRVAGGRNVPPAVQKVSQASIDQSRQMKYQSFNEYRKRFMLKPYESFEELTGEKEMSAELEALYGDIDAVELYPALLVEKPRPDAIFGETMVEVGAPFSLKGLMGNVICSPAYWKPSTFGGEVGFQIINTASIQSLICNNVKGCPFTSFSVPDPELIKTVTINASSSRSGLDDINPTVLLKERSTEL
Put plainly: Inhibition of human COX2 pre-incubated for 10 mins before substrate addition by enzyme immunoassay.

For assay [3], the target named is T3, Fatty-acid amide hydrolase 1 (Rattus norvegicus, UniProt P97612).
T3 sequence (P97612 whole entry): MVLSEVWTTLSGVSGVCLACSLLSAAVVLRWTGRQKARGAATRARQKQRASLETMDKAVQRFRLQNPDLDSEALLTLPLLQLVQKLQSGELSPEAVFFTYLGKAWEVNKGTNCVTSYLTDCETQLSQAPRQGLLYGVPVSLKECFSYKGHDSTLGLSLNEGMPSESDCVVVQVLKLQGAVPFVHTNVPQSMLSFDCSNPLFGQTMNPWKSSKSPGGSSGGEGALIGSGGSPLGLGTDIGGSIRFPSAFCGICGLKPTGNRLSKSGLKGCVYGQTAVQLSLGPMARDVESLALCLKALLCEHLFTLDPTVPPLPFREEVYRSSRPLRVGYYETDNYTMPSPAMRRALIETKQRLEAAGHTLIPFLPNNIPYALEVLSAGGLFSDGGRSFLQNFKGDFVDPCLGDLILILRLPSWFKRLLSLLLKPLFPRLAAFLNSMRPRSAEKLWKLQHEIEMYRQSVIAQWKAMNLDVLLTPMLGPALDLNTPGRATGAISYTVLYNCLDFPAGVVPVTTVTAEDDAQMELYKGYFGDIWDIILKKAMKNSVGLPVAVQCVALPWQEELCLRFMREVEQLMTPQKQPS
Kind of assay: Inhibition of FAAH in rat brain homogenates pre-incubated for 10 mins before addition of [3H]anandamide and [3H]AEA substrates for 30 mins by liquid scintillation counting. The class given is tissue-based. The method, boiled down: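 Rat whole-brain homogenate (50 ug protein/sample) in 50 mM TRIS pH 7.4, 0.05 % fatty acid free BSA; inhibitor pre-incubated 10 min, then 1 uM unlabelled AEA plus 0.6 nM [3H]-AEA added for 30 min at 37°C. Stopped with cold 1:1 CHCl3/MeOH; aqueous phase counted.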

In turn, `C[C@H](C(=O)O)c1ccc2c(c1)[nH]c1ccc(Cl)cc12` gave an IC50 in assay [1] of 5.6 µM.

On to `C[C@@H](C(=O)O)c1ccc2c(c1)[nH]c1ccc(Cl)cc12`, for which the IC50 in assay [1] was above 100 µM.

Regarding `C[C@H](C(=O)O)c1ccc2c3cc(Cl)ccc3n(C(=O)c3ccc(Cl)cc3)c2c1`, the figures for the IC50 in assay [1], in assay [2] and in assay [3] (read-out: IC50) were 45 µM, 46.5 µM and above 100 µM, respectively.

In the case of `C[C@@H](C(=O)O)c1ccc2c3cc(Cl)ccc3n(C(=O)c3ccc(Cl)cc3)c2c1`, the values for the IC50 in assay [1], in assay [2] and in assay [3] (read-out: IC50) were above 100 µM, above 100 µM and 14.9 µM, respectively.

As to `C[C@H](C(=O)O)c1ccc2c3cc(Cl)ccc3n(C(=O)c3cocn3)c2c1`, the concentration for half-maximal inhibition (IC50) in assay [1] was 4.1 µM; in assay [2], 2.5 µM; in assay [3] (read-out: IC50) it was above 100 µM.

For `C[C@@H](C(=O)O)c1ccc2c3cc(Cl)ccc3n(C(=O)c3cocn3)c2c1`, the IC50 was above 100 µM in assay [1], above 100 µM in assay [2] and 53.2 µM in assay [3] (read-out: IC50).

Regarding `COc1cccc(Cn2c3ccc(Cl)cc3c3ccc(C(C)C(=O)O)cc32)c1` (racemic), the IC50 in assay [1] was above 100 µM; in assay [2] it was above 100 µM; in assay [3] (read-out: IC50), 32.5 µM.

For the compound `CC(C(=O)O)c1ccc2c3cc(Cl)ccc3n(C(=O)c3ccc(F)cc3)c2c1` (racemic), the values for the IC50 in assay [1], in assay [2] and in assay [3] (read-out: IC50) were above 100 µM, above 100 µM and 30.9 µM, respectively.

For `COc1ccc(C(=O)n2c3ccc(Cl)cc3c3ccc(C(C)C(=O)O)cc32)cc1` (racemic), the IC50 in assay [1] was above 100 µM; in assay [2] it was above 100 µM; in assay [3] (read-out: IC50) it was 10.6 µM.

In the case of `CC(C(=O)O)c1ccc2c3cc(Cl)ccc3n(C(=O)c3cccc(Cl)c3)c2c1` (racemic), the IC50 is above 100 µM in assay [1], above 100 µM in assay [2] and 20.1 µM in assay [3] (read-out: IC50).

With `CC(C(=O)O)c1ccc2c3cc(Cl)ccc3n(C(=O)c3ccccc3Cl)c2c1` (racemic), the results for the IC50 in assay [1], in assay [2] and in assay [3] (read-out: IC50) were above 100 µM, above 100 µM and 59.6 µM, respectively.

With `CC(C(=O)O)c1ccc2c3cc(Cl)ccc3n(C(=O)c3ccc(Cl)c(Cl)c3)c2c1` (racemic), the IC50 in assay [1], in assay [2] and in assay [3] (read-out: IC50) was above 100 µM each time.

Consider `CC(C(=O)O)c1ccc2c3cc(Cl)ccc3n(C(=O)c3cocn3)c2c1` (racemic), for which the figures for the IC50 in assay [1], in assay [2] and in assay [3] (read-out: IC50) were 30 µM, 27.8 µM and 84.8 µM, respectively.

As to `CC(C(=O)O)c1ccc2c3cc(Cl)ccc3n(C(=O)c3cnc[nH]3)c2c1` (racemic), the IC50 in assay [1] was 12.8 µM; in assay [2], above 100 µM; in assay [3] (read-out: IC50), 5.6 µM.

With `CC(C(=O)O)c1ccc2c3cc(Cl)ccc3n(C(=O)c3cscn3)c2c1` (racemic), the IC50 in assay [1], in assay [2] and in assay [3] (read-out: IC50) was above 100 µM each time.

Consider `CC(C(=O)O)c1ccc2c3cc(Cl)ccc3n(C)c2c1` (racemic), for which the 50% inhibitory concentration (IC50) in assay [1] is above 100 µM; in assay [2] it was above 100 µM; in assay [3] (read-out: IC50), 15.5 µM.

Take `CC(C(=O)O)c1ccc2c3cc(Cl)ccc3n(Cc3ccccc3)c2c1` (racemic): the IC50 in assay [1] was above 100 µM; in assay [2], above 100 µM; in assay [3] (read-out: IC50) it was 23.3 µM.

As to `CC(C(=O)O)c1ccc2c3cc(Cl)ccc3n(Cc3ccc(C#N)cc3)c2c1` (racemic), the figures for the half-maximal inhibitory concentration (IC50) in assay [1], in assay [2] and in assay [3] (read-out: IC50) were above 100 µM, above 100 µM and 33.4 µM, respectively.

Regarding `CC(C(=O)O)c1ccc2c3cc(Cl)ccc3n(Cc3ccc(Cl)cc3)c2c1` (racemic), the concentration for half-maximal inhibition (IC50) in assay [1] is above 100 µM; in assay [2], above 100 µM; in assay [3] (read-out: IC50), 10.2 µM.

In the case of `COc1ccc(Cn2c3ccc(Cl)cc3c3ccc(C(C)C(=O)O)cc32)cc1` (racemic), the IC50 in assay [1] is above 100 µM; in assay [2], above 100 µM; in assay [3] (read-out: IC50), 8.4 µM.

As for `CCCCCCS(=O)(=O)n1c2ccc(Cl)cc2c2ccc(C(C)C(=O)O)cc21` (racemic), the IC50 is above 100 µM in assay [1], above 100 µM in assay [2] and 50.3 µM in assay [3] (read-out: IC50).

For `CCCCCCNC(=O)n1c2ccc(Cl)cc2c2ccc(C(C)C(=O)O)cc21` (racemic), the IC50 is above 100 µM in assay [1], above 100 µM in assay [2] and 3.2 µM in assay [3] (read-out: IC50).

As for `CNC(=O)n1c2ccc(Cl)cc2c2ccc(C(C)C(=O)O)cc21` (racemic), the 50% inhibitory concentration (IC50) in assay [1], in assay [2] and in assay [3] (read-out: IC50) was above 100 µM in each case.

As to `CCCCNC(=O)n1c2ccc(Cl)cc2c2ccc(C(C)C(=O)O)cc21` (racemic), the IC50 in assay [1], in assay [2] and in assay [3] (read-out: IC50) was above 100 µM in each case.

Consider `CCCCCCCCNC(=O)n1c2ccc(Cl)cc2c2ccc(C(C)C(=O)O)cc21` (racemic), for which the values for the IC50 in assay [1], in assay [2] and in assay [3] (read-out: IC50) were 15.4 µM, above 100 µM and 26.8 µM, respectively.

Turning to `CC(C(=O)O)c1ccc2c3cc(Cl)ccc3n(C(=O)Nc3ccc(Cl)cc3)c2c1` (racemic), the 50% inhibitory concentration (IC50) in assay [1] was 41.3 µM; in assay [2], above 100 µM; in assay [3] (read-out: IC50), 102 µM.

For the compound `CCCCCCN(C)C(=O)n1c2ccc(Cl)cc2c2ccc(C(C)C(=O)O)cc21` (racemic), the concentration for half-maximal inhibition (IC50) in assay [1], in assay [2] and in assay [3] (read-out: IC50) was above 100 µM throughout.

With `CC(C(=O)O)c1ccc2c3cc(Cl)ccc3n(C(=O)NC3CCCCC3)c2c1` (racemic), the IC50 in assay [1], in assay [2] and in assay [3] (read-out: IC50) was above 100 µM in each case.

With `CCCCCCOC(=O)n1c2ccc(Cl)cc2c2ccc(C(C)C(=O)O)cc21` (racemic), the 50% inhibitory concentration (IC50) in assay [1] is 17.2 µM; in assay [2], above 100 µM; in assay [3] (read-out: IC50), 31.6 µM.

On to `CC(=O)n1c2ccc(Cl)cc2c2ccc(C(C)C(=O)O)cc21` (racemic), for which the 50% inhibitory concentration (IC50) in assay [1], in assay [2] and in assay [3] (read-out: IC50) was above 100 µM each time.

Turning to `CC(C(=O)O)c1ccc2c3cc(Cl)ccc3n(C(=O)c3ccccc3)c2c1` (racemic), the IC50 was above 100 µM in assay [1], above 100 µM in assay [2] and 25.4 µM in assay [3] (read-out: IC50).

Consider `CC(C(=O)O)c1ccc2c3cc(Cl)ccc3n(C(=O)c3ccc(Cl)cc3)c2c1` (racemic), for which the 50% inhibitory concentration (IC50) in assay [1] was 74.3 µM; in assay [2], 72.3 µM; in assay [3] (read-out: IC50), 22 µM.

Turning to `CC(C(=O)NCCO)c1ccc2c(c1)[nH]c1ccc(Cl)cc12` (racemic), the IC50 in assay [1], in assay [2] and in assay [3] (read-out: IC50) was above 100 µM each time.

Turning to `CC(C(=O)O)c1ccc2c3cc(Cl)ccc3n(S(=O)(=O)c3ccc(Cl)cc3)c2c1` (racemic), the half-maximal inhibitory concentration (IC50) in assay [1] was above 100 µM; in assay [2], above 100 µM; in assay [3] (read-out: IC50), 4.8 µM.

With `CC(C(=O)O)c1ccc2c(c1)[nH]c1ccc(Cl)cc12` (racemic) [CARPROFEN], the IC50 in assay [1] was determined as 22.3 µM.

Turning to `CC(C)Cc1ccc(C(C)C(=O)O)cc1` (stereo not given) [IBUPROFEN], the IC50 result in assay [3] is listed as “Not Active”.
